In general, solubility refers to how much of the substance goes into solution per volume. Low readings indicate a poorly soluble substance, high ones a readily soluble substance. A word on the EC50: it is the concentration that produces a half-maximal response.

The results in this text go back to ChEMBL document CHEMBL3352597, “Heck products of parthenolide and melampomagnolide-B as anticancer modulators that modify cell cycle progression” (Eur J Med Chem, 2014).

The nature of series [1]: Solubility in serum (unknown origin). Format: ADME.
Series [2] has as its system Oocyte. Briefly: Induction of immature stage VI Xenopus oocyte maturation assessed as spontaneous maturation measured as germinal vesicle (nuclear) breakdown at 100 uM after overnight incubation. It counts as functional, cell-based. Summed up:
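Isolated Xenopus oocytes (20 per well) incubated overnight with compound in DMSO at 100 μM final, no progesterone. The next morning, GVBD is scored as a white spot at the animal pole. Rate is expressed relative to DMSO controls, where 2.0 means spontaneous maturation.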

The test system of a further series is CCRF-CEM. Briefly: Anticancer activity against human CCRF-CEM cells assessed as growth inhibition at 10^-5 M. It counts as functional. The conditions noted are these: read-out: GI. Put shortly: (§1)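 NCI-60 human tumour cell line panel screened at a single concentration of 10^-5 M; value is percent growth inhibition relative to untreated growth.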
The nature of series [3]: Anticancer activity against human BT549 cells assessed as growth inhibition at 10^-5 M. It counts as functional. The conditions noted are these: BT-549, read-out: GI. Put shortly:
as §1

The test system of series [4] is Oocyte. The series is described as follows: Induction of immature stage VI Xenopus oocyte maturation assessed as stimulation of progesterone-mediated maturation measured as germinal vesicle (nuclear) breakdown after overnight incubation. Format: functional, cell-based. Conditions: Xenopus laevis.
The test system of series [5] is Xenopus. Briefly: Induction of progesterone-independent of MAPK activation in immature stage VI Xenopus oocyte by Western blot analysis. Put shortly:
(§2)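 Oocytes treated with DMSO or compound without progesterone, harvested when 50% of treated oocytes completed GVBD, sorted by GVBD status. Lysates run on 10% gel and blotted with phospho-MAPK Thr202/Tyr204 and phospho-Cdc2 Tyr15 antibodies (1:1000), with tubulin as loading control. MPF activation read as Cdc2 dephosphorylation.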
A general note: A western blot detects proteins with antibodies after separation by electrophoresis.

The test system of series [6] is Xenopus. The series is described as follows: Induction of progesterone-independent of MPF activation in immature stage VI Xenopus oocyte by Western blot analysis. Summed up: as §2
The subject of another series is HL-60(TB). Briefly: Anticancer activity against human HL-60(TB) cells assessed as growth inhibition at 10^-5 M. Conditions: read-out: GI. It counts as functional. Summed up: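 NCI 60 panel initial screen at a single concentration of 10^-5 M. Value is reported as percent growth inhibition of the cell line.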
The next series deals with K562. The series is described as follows: Anticancer activity against human K562 cells assessed as growth inhibition at 10^-5 M. It counts as functional. The conditions noted are these: read-out: GI. Summed up: as §1
A short description of series [7]: Anticancer activity against human MOLT4 cells assessed as growth inhibition at 10^-5 M. It counts as functional. The conditions noted are these: MOLT-4, read-out: GI. Put shortly:
as §1

Series [8] in a line: Anticancer activity against human RPMI8226 cells assessed as growth inhibition at 10^-5 M. It counts as functional. The conditions noted are these: RPMI-8226, read-out: GI. Summed up:
as §1

A short description of series [9]: Anticancer activity against human PC3 cells assessed as growth inhibition at 10^-5 M. Format: functional. Conditions: PC-3, read-out: GI. Put shortly: as §1
For the next series, the system named is MCF7. The series is described as follows: Anticancer activity against human MCF7 cells assessed as growth inhibition at 10^-5 M. Format: functional. Conditions: read-out: GI. Put shortly: as §1

Converted amounts (≈) assume the structure as drawn. The source made the active and inactive calls. The rule behind the calls is not given here.

`C=C1C(=O)O[C@@H]2C3O[C@]3(C)CC/C=C(\C)CC[C@@H]12` (stereo not given in full) registered a solubility in series [1] of 169 µM (≈ 42 µg/mL).
With `C[C@@]12CC/C=C(/CO)CC[C@@H]3/C(=C\c4ccccc4Br)C(=O)O[C@@H]3[C@@H]1O2`, the result with Oocyte [2] was Active. The values for the inhibition of growth at 10 µM (in the series on CCRF-CEM; in [3]) were 28.5% and 24.2%, respectively.
Turning to `C/C1=C\CC[C@@]2(C)O[C@@H]2[C@H]2OC(=O)/C(=C/c3ccccc3Br)[C@@H]2CC1`, the result with Oocyte [2], with Xenopus [5] and with Xenopus [6] was Active. The EC50 in the series on Oocyte [4] turned out to be 6 µM. Also, the inhibition of growth at 10 µM with CCRF-CEM was determined as 22.3%; with HL-60(TB) it was 34.1%; in the series on K562, 28.1%; in [7], 31.2%; in [8] it was 21.3%; in series [9], 42.3%. Besides, the inhibition of growth at 10 µM in the series with MCF7 amounted to 24.3%.
